Molecules are shown by their SMILES.

This note sets out measurements from ChEMBL document CHEMBL3259598, “Lignan dicarboxylates and terpenoids from the flower buds of Cananga odorata and their inhibitory effects on melanogenesis” (J Nat Prod, 2014).

Series [1] in a line: Inhibition of melanogenesis in mouse B16-4A5 cells at 10 uM after 72 hrs by spectrophotometry relative to control. The format is functional. Conditions: B16-4A5, 72 h. The procedure, abridged:
(§1)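 Murine B16 melanoma 4A5 cells seeded at 2.0 × 10^4 cells/well in 24-well plates and cultured 24 h, then given test compound (DMSO, final 0.1%) plus 1 mM theophylline for 72 h. Cells trypsinized, washed and lysed in 1 M NaOH at 80 °C for 30 min; lysate absorbance read at 405 nm. Inhibition is corrected for cell viability, mean ± SEM (n = 4); IC50 determined graphically.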

The nature of series [2]: Inhibition of melanogenesis in mouse B16-4A5 cells after 72 hrs by spectrophotometry relative to control. Conditions: Mus musculus, B16-4A5, 72 h; read-out: IC50. Format: functional, cell-based. The procedure, abridged: as §1
Series [3] can be described thus: Inhibition of melanogenesis in mouse B16-4A5 cells at 3 uM after 72 hrs by spectrophotometry relative to control. Format: functional. Conditions: B16-4A5, 72 h. The procedure, abridged:
as §1

Series [4] in a line: Cytotoxicity against mouse B16-4A5 cells assessed as viable cells at 10 uM after 72 hrs by WST-8 assay. The format is cell-based. As to conditions: read-out: Activity. Summed up:
(§2)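 B16 melanoma 4A5 cells (DMEM, 4.5 g/L glucose, 10% FBS, 37 °C, 5% CO2) seeded at 5.0 × 10^4 cells/well in 96-well plates, grown 24 h, then exposed to test compound (DMSO, final 0.1%) for 70 h. After a PBS wash, cells were given DMEM plus WST-8 for 2 h more. Formazan read at 450 nm (reference 655 nm).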
(In general: Tetrazolium assays rely on reduction of a dye to a coloured formazan, in cell work by metabolically active cells.)

The nature of series [5]: Cytotoxicity against mouse B16-4A5 cells assessed as viable cells at 30 uM after 72 hrs by WST-8 assay. Format: cell-based. As to conditions: read-out: Activity. The procedure, abridged:
as §2

A short description of series [6]: Inhibition of melanogenesis in mouse B16-4A5 cells at 1 uM after 72 hrs by spectrophotometry relative to control. The format is functional. As to conditions: B16-4A5, 72 h. The procedure, abridged: as §1
Series [7] is described as follows: Inhibition of melanogenesis in mouse B16-4A5 cells at 30 uM after 72 hrs by spectrophotometry relative to control. Format: functional. As to conditions: B16-4A5, 72 h. The procedure, abridged:
as §1

Series [8] is described as follows: Inhibition of melanogenesis in mouse B16-4A5 cells at 100 uM after 72 hrs by spectrophotometry relative to control. Conditions: B16-4A5, 72 h. Format: functional. The procedure, abridged:
as §1

Series [9] is described as follows: Inhibition of melanogenesis in mouse B16-4A5 cells at 300 uM after 72 hrs by spectrophotometry relative to control. The format is functional. As to conditions: B16-4A5, 72 h. The procedure, abridged:
(§3)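 B16 melanoma 4A5 cells were grown in DMEM (4.5 g/L glucose) with 10% FBS and penicillin/streptomycin at 37 °C, 5% CO2, then seeded at 2.0 × 10^4 cells/well. After 24 h, compound (DMSO stock, 0.1% DMSO final) was added with 1 mM theophylline for 72 h. Cells were trypsinized, washed, lysed in 1 M NaOH (80 °C, 30 min) and read at 405 nm. Inhibition was corrected for WST-8 viability; mean ± SEM, n = 4.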

Series [10] in a line: Inhibition of melanogenesis in mouse B16-4A5 cells at 1000 uM after 72 hrs by spectrophotometry relative to control. As to conditions: B16-4A5, 72 h. Format: functional. The procedure, abridged: as §3

Regarding `CC1(C)C[C@H](OC(=O)c2ccccc2)[C@@]23CC[C@@H](O)[C@@](C)(CC[C@H]12)C3`, testing at 10 µM in series [1] gave an inhibition of 66.7%. Besides, in series [2], the half-inhibitory concentration (IC50) is 3 µM. The inhibition at 3 µM in [3] amounted to 40.2%. Also, in series [4], the viability at 72 h, 10 µM came to 75.9%. Besides, in [5], the viability at 72 h, 30 µM came to 7.9%. In [6], the inhibition at 1 µM came out at 45.3%.

Regarding `OC[C@H]1O[C@@H](Oc2ccc(O)cc2)[C@H](O)[C@@H](O)[C@@H]1O` [ARBUTIN], the inhibition at 30 µM in series [7] amounted to 20.4%. Further, the inhibition at 10 µM in series [1] turned out to be 10.6%. Besides, in series [2], the IC50 is 174 µM. Moreover, the inhibition at 100 µM in series [8] was 38.1%. This molecule also had an inhibition at 300 µM in series [9] of 61.5%. Besides, at 1000 µM the inhibition in [10] was 83.7%.

As a reminder, the inhibition is the share of the control response that was lost under treatment. Low values mean a weak effect, high ones a strong effect. In general, IC50 refers to the concentration at which inhibition is half-maximal.
